Compound activity (PubChem BioAssay)
A selection: hits, their analogues and other compounds. The true share with any hit is near 3.3%.
FGF22 binding: binders of human FGF22 protein, primary screen, FGF22 synaptogenesis inhibitor project, biophysical, thermal shift, single point | AID 651658, 2012 | 340,000 tested, 1.5% active | recombinant FGF22 thermal shift, SYPRO orange fluorescence; percent of sucrose octasulfate shift, DMSO zero | activity (Tm shift, normalised), % at 9.99 µM | Fibroblast growth factor 22 (Homo sapiens), Q9HCT0;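 active means mean Tm shift, scaled 0 neutral to 100 positive control, at about 1.3% or above, every replicate too, limit read from the data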
E-sel inducer: E-selectin induction in HUVECs, primary screen, imaging, HUVEC, immunofluorescence imaging, single point; P16581; normalized: neutral wells 0, TNF-alpha wells 100; activation, % at 7.58 µM; 260,000 tested, 0.37% active; AID 686992, 2013;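 active means mean E-selectin-positive cell signal at least 10% of the positive control, reached in at least 60% of replicates, without over 20% cell loss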
Target sequence (P16581 whole entry, looked up): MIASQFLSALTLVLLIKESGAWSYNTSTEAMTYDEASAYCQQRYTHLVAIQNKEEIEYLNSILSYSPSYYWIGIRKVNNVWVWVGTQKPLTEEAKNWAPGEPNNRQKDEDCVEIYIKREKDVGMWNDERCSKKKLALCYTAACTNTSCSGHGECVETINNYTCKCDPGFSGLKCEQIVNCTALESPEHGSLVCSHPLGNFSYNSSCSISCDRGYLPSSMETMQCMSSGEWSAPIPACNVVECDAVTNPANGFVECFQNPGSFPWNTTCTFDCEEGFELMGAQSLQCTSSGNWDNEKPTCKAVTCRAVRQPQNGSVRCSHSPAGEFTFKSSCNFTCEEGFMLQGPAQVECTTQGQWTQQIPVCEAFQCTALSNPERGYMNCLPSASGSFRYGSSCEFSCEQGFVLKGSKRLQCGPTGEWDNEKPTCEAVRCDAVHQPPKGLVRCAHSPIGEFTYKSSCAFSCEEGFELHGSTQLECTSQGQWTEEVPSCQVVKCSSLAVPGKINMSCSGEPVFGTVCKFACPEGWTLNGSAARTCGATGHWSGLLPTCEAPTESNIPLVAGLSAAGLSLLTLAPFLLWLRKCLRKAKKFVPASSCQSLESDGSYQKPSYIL
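Test system – human umbilical vein endothelial cells (HUVEC), E-selectin induction · Input – 3,000 HUVEC seeded per well · Buffer or medium – EGM-2, gelatin · Compound dosing – single-point compound dose · Detection – immunofluorescence imaging · Measure – percent E-selectin-positive cells · Controls – TNF-alpha high, DMSO low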
PglD inh: C. jejuni PglD acetyltransferase inhibitors, primary screen, biochemical, DTNB colorimetric, single point; UDP-N-acetylbacillosamine N-acetyltransferase PglD (Campylobacter jejuni); purified PglD enzyme, DTNB colorimetric CoA detection; inhibition, % at 12.5 µM; 360,000 tested, 0.098% active; in the data active means inhibition above about 16%, passing the limit was not always enough
Statin myotox sup: suppressors of statin myotoxicity in C2C12 myotubes, primary screen, cell-based, single point, plate reader; 330,000 tested, 0.78% active; rescue of ATP level, % at 7.49 µM; C2C12 myotubes + simvastatin, ATP luminescence, 48 h; scaled: DMSO 0, geranylgeraniol control 100;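 active means mean ATP rescue above about 67%, or every replicate alone reaching that limit, limit read from the data, passing the limit was not always enough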;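 further: myotubes were challenged with 10 µM simvastatin during compound exposure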
DENV2 CPE: inhibitors of DENV2 cytopathic effect, primary screen, cell-based, plate reader, single concentration | DENV2-infected cells, cytopathic effect rescue | CPE inhibition, % at 9.99 µM | 350,000 tested, 1.7% active; in the data active means CPE inhibition above about 20%, passing the limit was not always enough; tested in BHK-21 cells;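 further: 0% = median of neutral control wells and 100% = median of positive control wells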
XiGFP reactiv: activators of inactive X chromosome reactivation, primary screen, imaging, XiGFP fibroblasts, GFP high-content imaging, set 2; XiGFP mouse fibroblasts, % GFP-positive cells imaging, 3 d; cells co-treated with 5-aza-dC sensitizer; scaled so ellipticine positive control = 100%; 360,000 tested, 0.055% active; activation, % at 7.58 µM;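 active means mean normalized replicate activation at least 10% and every replicate at or above 10%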;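 further: 0% = median of on-plate neutral control wells and 100% = ellipticine 6 µM median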
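System: 68-5-11 XiGFP fibroblast line; Timing: 3 days compound exposure; Compound dosing: one concentration, pinned; Benchmarks: positive control ellipticine, 6 µM final; Buffer or medium: DMEM containing 5-aza-dC.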
* hit, by the source's call; / = no result shown; ! = not active in a repeat.

SMILES | FGF22 binding | E-sel inducer | PglD inh | Statin myotox sup | DENV2 CPE | XiGFP reactiv
O=C(Cn1c(=O)n(CC2CCCO2)c(=O)c2ccccc21)c1ccc(Cl)c(Cl)c1 (configuration not stated) | / | / | -3 | 80* | / | /
CCCC#Cc1cnc2c(c1)C(=O)N([C@@H](C)CO)C[C@H](C)[C@H](CN(C)C(=O)NC1CCCC1)O2 | 0 | 0 | 3 | 8 | 8 | -1
Cc1c(O)nc2ccccn2c1=O | 0 | 71* | -3 | / | -2 | 0
Cc1cc(C(=O)COC(=O)C2=NNC(=O)CC2)c(C)n1-c1ccccc1 | 0 | / | 3 | 141* | 5 | /
CN(C)C(=O)C[C@@H]1CC[C@@H]2[C@H](COc3ccc(NC(=O)Nc4cccc(Cl)c4)cc3C(=O)N2C)O1 | 0 | 0 | 2 | -31 | 3 | 0
COc1ccccc1CNC(=O)C[C@@H]1C[C@@H]2c3cc(NC(=O)NC4CCCC4)ccc3O[C@@H]2[C@@H](CO)O1 | -1 | 0 | -1 | -15 | 3 | 0
CN(C)CC(=O)N1[C@H](C#N)[C@H](c2ccc(C#CC3CCCC3)cc2)[C@@H]1CO | 0 | 0 | -2 | -15 | 31* | 0
C[C@@H]1CN([C@@H](C)CO)C(=O)c2cc(NC(=O)NC3CCCCC3)ccc2O[C@@H](C)CCCCO[C@H]1CN(C)Cc1ccc2c(c1)OCO2 | 0 | 0 | 4 | / | 45* | 0
Cc1noc(C)c1NC(=O)Nc1ccc2c(c1)C(=O)N([C@H](C)CO)C[C@H](C)[C@@H](CN(C)S(=O)(=O)c1ccc(F)cc1)O2 | 0 | 0 | 10 | 22 | 14 | 0
CO[C@@H]1CN(C)C(=O)c2ccc(NC(=O)Nc3c(C)noc3C)cc2OC[C@@H](C)N(C)C[C@H]1C | 0 | 0 | 1 | -2 | 8 | 0
CCC(=O)Nc1ccc2c(c1)OC[C@@H](C)NC[C@@H](C)[C@@H](OC)CN(C)C2=O | 0 | 0 | 2 | 2 | 0 | 0
FC(F)(F)c1ccc2c(c1)NCC1CCCN21 (configuration not stated) | 0 | 5 | / | / | 5 | 0
CO[C@H](CN(C)Cc1cc(F)ccc1F)[C@@H](C)CN([C@@H](C)CO)S(=O)(=O)c1ccc(F)cc1 | 0 | 0 | 2 | -7 | 103* | 0
COc1ccc(NC(=O)Nc2ccc3c(c2)CC(=O)N([C@H](C)CO)C[C@H](C)[C@@H](CN(C)S(=O)(=O)c2cn(C)cn2)O3)cc1 | 0 | / | -1 | 19 | 22* | 1
CCOCCn1c(N2CCN(c3ccccc3)CC2)nc2c1c(=O)[nH]c(=O)n2C | 43* | 2 | / | / | -3 | 0
CCC(=O)Nc1ccc2c(c1)C(=O)N(C)C[C@@H](OC)[C@H](C)CN(C(=O)c1ccccn1)[C@H](C)CO2 | 0 | 0 | -2 | 7 | 43* | 0
O=C(NCc1ccccc1)NC(O)C(Cl)(Cl)Cl (configuration not stated) | 44* | 9 | / | 5 | 1 | 0
C[C@@H]1CN([C@H](C)CO)C(=O)c2cc(C#C[C@@H](C)O)cnc2O[C@H]1CN(C)C(=O)c1ccc(F)cc1 | 0 | 0 | 2 | 5 | 43*! | 0
Cc1ccccc1S(=O)(=O)N1[C@H](CO)[C@@H](c2ccc(C#CC3CCCC3)cc2)[C@@H]1C#N | / | 0 | / | / | -1 | 0
O=C(C[C@@H]1CC[C@H]2[C@@H](COC[C@H](O)CN2S(=O)(=O)c2ccccc2)O1)Nc1ccccc1 | 0 | 0 | 0 | 7 | 4 | 0
COC(=O)[C@H](CC(C)C)NS(=O)(=O)N[C@@H](CC(C)C)C(=O)OC | 0 | 0 | -4 | 6 | 11 | 0
COc1ccc(NC(=O)Nc2ccc3c(c2)C(=O)N([C@H](C)CO)C[C@@H](C)[C@H](CN(C)S(=O)(=O)c2ccc(Cl)cc2)O3)cc1 | 0 | -3 | 3 | / | 68* | 0
CO[C@H]1CN(C)C(=O)c2cc(NC(C)=O)ccc2OC[C@@H](C)N(C(=O)CC2CC2)C[C@@H]1C | 0 | 0 | 2 | 1 | -5 | 0
C/C=C/c1ccc([C@@H]2[C@H](CO)N(CCC(F)(F)F)C23CN(C(C)=O)C3)cc1 | / | / | / | / | / | 0
O=C(Nc1ccccc1)Nc1sccc1-c1nc2ccccc2s1 | 0 | / | 0 | / | -10 | 0
SMILES | FGF22 binding | E-sel inducer | PglD inh | Statin myotox sup | DENV2 CPE | XiGFP reactiv
CC(=O)NC[C@@H]1[C@@H](c2ccc(-c3ccccc3)cc2)[C@H](CO)N1C(=O)C1CCC1 | 0 | 1 | 1 | 5 | 6 | 0
Cc1[nH][nH]c(=O)c1C(c1ccc(-c2ccc(F)cc2)o1)c1c(C)[nH][nH]c1=O | 43* | -1 | / | / | 5 | 0
C/C=C(\C)C(=O)Nc1cccc(C2=NOC3(C2)C[C@@H](C(N)=O)N(C(=O)/C(C)=C/C)C3)c1 (some centres not stated) | 0 | 0 | -2 | -6 | 30* | 0
CC(C)NC(=O)N1CC[C@@H]2[C@H]1c1cc(Br)ccc1N(C)[C@@H]2CO | 0 | 2 | 0 | -15 | 108* | 0
O=C(C[C@@H]1C[C@@H]2c3cc(NC(=O)Nc4ccccc4)ccc3O[C@@H]2[C@@H](CO)O1)NCCN1CCCCC1 | 0 | 1 | 4 | 3 | -1 | 0
CCCNC(=O)C[C@H]1CC[C@@H]2[C@H](COc3ccc(NC(=O)NCCC)cc3C(=O)N2C)O1 | / | 0 | / | / | -7 | 0
COc1ccccc1N1CCN(Cc2ccc(C(=O)O)cc2)CC1 | 0 | / | -2 | 0 | 0 | 0
C[C@@H]1CN([C@H](C)CO)C(=O)Cc2cc(NC(=O)Nc3ccccc3)ccc2O[C@H]1CN(C)S(=O)(=O)c1cn(C)cn1 | 0 | 0 | 1 | 6 | 62* | -1
C[C@@H]1CCCCO[C@H](CN(C)Cc2ccc3c(c2)OCO3)[C@H](C)CN([C@H](C)CO)C(=O)c2cc(NC(=O)Nc3ccccc3)ccc2O1 | -1 | 0 | -3 | / | 0 | 0
O=C(N[C@H]1C=C[C@H](CC(=O)N2CCOCC2)O[C@H]1CO)c1ccccn1 | -1 | 0 | 3 | -8 | 6 | 1
CO[C@H]1CN(C)C(=O)c2ccc(NC(=O)c3cc(C)on3)cc2OC[C@@H](C)N(C)C[C@H]1C | 0 | 0 | 1 | -5 | 6 | 0
O=C(CSc1nnc(CNc2ccc(F)cc2)n1Cc1ccccc1)N1CCOCC1 | / | / | -10 | 102* | / | /
COc1ccc(Oc2cc(NN3CCCCC3)c([N+](=O)[O-])cc2[N+](=O)[O-])cc1OC | 1 | 0 | -3 | -18 | 38* | 0
COc1cccc(/C=C/C(=O)OCC(=O)NC2CC2)c1OC | 0 | 0 | 5 | -1 | -4 | 0
O=C(Nc1ccccc1)[C@@H]1[C@@H](CO)[C@@H]2Cn3c(cccc3=O)[C@@H]2N1CC1CC1 | 0 | 0 | 2 | -12 | -1 | 0
Cc1cccc(S(=O)(=O)N2C[C@H]3[C@@H](c4ccccc42)[C@@H](CO)N3Cc2cccnc2)c1 | -1 | 0 | -4 | -30 | 27* | 0
COc1cc2c3nnc(-c4ccc(F)cc4)c-3cn(Cc3ccc(C)cc3)c2cc1OC | 0 | 1 | 3 | -17 | 7 | 98*
